Experimental data of several laboratories.
Target: Serine/threonine-protein kinase Nek6 (NEK6, Homo sapiens, UniProt Q9HC98)

The inhibition of `Cn1cc(-c2cccc(N3CCc4c(sc5c4CC(C)(C)C5)C3=O)c2CO)cc(Nc2ccncn2)c1=O` is reported as 4% (enzyme activity, inhibitor; 1 µM).
With `O=C1Nc2ccc3ncsc3c2/C1=C/c1cnc[nH]1` the remaining activity was 93.2% (enzyme activity, inhibitor; 0.5 µM).
For `N#CC1(c2ccccn2)CCN(Cc2cc(C(=O)O)c(=O)n3ccccc23)CC1`, the remaining binding was 100% (cell-free assay, competition with immobilised ligand; 1 µM).
For `COc1cc(Nc2ncc(F)c(Nc3ccc4c(n3)NC(=O)C(C)(C)O4)n2)cc(OC)c1OC`, the inhibition was 100% (binding, competition with immobilised ligand; 10 µM).
`COc1ncccc1-c1cnn2ccc(N3CCN(C(=O)OC(C)C)CC3)nc12` has a remaining binding of 68% (binding, competition with immobilised ligand; 1 µM).
With `Cc1nn(C)cc1-c1nc2c(N3CCN(Cc4ccc(Cl)cc4)CC3)c(Cl)cnc2[nH]1` the remaining binding was 100% (binding, competition with immobilised ligand; 1 µM).
For `Nc1ncc(-c2nc(N3CCOCC3)nc(N3CCOCC3)n2)c(C(F)F)n1`, the remaining binding was 100% (binding, competition with immobilised ligand; 10 µM).
`O=c1[nH]c2ccccc2n1C1CCN(Cc2ccc(-c3[nH]c4cc5ncnc5cc4nc3-c3ccccc3)cc2)CC1` gave a remaining signal of 98.2% (cell-free assay; 0.5 µM).
The inhibition of `Cn1cc(-c2cc(F)cc(N3CCn4c(cc5c4CCCC5)C3=O)c2CO)cc(Nc2ccc(N3CCN(C4COC4)CC3)cn2)c1=O` is reported as 6% (enzyme activity, inhibitor; 0.1 µM).
With `Cn1cncc1[C@](O)(COc1ccc(C#N)cc1-c1ccc(OC(F)(F)F)cc1)c1ccc(C#N)cc1` the remaining binding was 95% (cell-free assay, competition with immobilised ligand; 1 µM).
